Shown are actives, neighbours in structure and some others; about 4.1% of the full set was active somewhere.
UBC13 polyUb: human UBC13 polyubiquitination inhibition; P61088; inhibition, % at 20 µM; AID 485273; actives 0.47% (n = 330,000); UBC13 polyubiquitin chain formation, TR-FRET; in the data active = inhibition above about 45%, passing the limit was not always enough; inconclusive = no clear call, values can overlap the other calls
Mdm2-MdmX inh: disrupts the human Mdm2-MdmX interaction | O15151+Q00987 | SaOS-2 split-luciferase Mdm2/MdmX complementation, luminescence | inhibition, % at 8 µM | actives 3% (n = 330,000) | AID 485346;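 active = inhibition of at least 50% at 8 µM in the primary screen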
Target sequence (O15151 whole entry, looked up): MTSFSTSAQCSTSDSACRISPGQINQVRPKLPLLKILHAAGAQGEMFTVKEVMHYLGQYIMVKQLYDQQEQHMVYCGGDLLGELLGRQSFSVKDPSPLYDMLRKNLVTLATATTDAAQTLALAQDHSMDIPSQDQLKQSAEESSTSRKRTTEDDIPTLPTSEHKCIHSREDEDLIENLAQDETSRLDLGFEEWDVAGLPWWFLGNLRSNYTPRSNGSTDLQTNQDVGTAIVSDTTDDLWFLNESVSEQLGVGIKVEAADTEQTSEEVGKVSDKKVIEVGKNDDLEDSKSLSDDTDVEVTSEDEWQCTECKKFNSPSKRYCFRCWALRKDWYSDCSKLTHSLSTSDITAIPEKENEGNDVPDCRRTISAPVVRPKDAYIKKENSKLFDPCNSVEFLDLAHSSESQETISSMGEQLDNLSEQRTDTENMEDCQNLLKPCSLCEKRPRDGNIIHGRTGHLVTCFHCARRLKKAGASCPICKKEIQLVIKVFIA
Target sequence (Q00987 whole entry, looked up): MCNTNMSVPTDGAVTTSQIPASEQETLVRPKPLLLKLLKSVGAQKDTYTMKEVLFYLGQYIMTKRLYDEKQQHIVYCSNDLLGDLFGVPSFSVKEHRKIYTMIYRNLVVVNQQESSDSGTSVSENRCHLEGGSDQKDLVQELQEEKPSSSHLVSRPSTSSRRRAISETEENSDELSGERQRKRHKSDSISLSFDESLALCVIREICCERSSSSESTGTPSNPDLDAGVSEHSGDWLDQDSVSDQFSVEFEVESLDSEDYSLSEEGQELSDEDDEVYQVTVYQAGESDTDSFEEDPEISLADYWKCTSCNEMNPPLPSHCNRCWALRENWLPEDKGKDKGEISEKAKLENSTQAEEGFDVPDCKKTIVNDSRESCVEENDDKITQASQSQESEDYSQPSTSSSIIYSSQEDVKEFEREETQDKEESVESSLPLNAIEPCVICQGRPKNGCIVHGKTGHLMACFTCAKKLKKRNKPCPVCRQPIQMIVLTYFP
XBP1 UPR activ: adaptive UPR (XBP1) activation | CHO-XBP1 luciferase reporter, IRE1-XBP1 UPR activation, luminescence; percent of tunicamycin response, DMSO as zero | activation, % at 20 µM | actives 0.33% (n = 330,000) | AID 463104;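 active = versus positive control, 20 µM dose yields 30% or more activation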;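 note: 100% = tunicamycin at 10 µg/mL and 0% = DMSO only wells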
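Assay system: IRE1-XBP1 luciferase reporter CHO line. Input: 1000 cells/well. Buffer or medium: F12 with 10% serum. Doses: 20 µM, 1% DMSO. Times: overnight seeding at 37 °C, 6 h compound treatment at 37 °C. Technique: Steady-Glo luciferase glow luminescence, 10 min after reagent addition.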
Apaf1 inhib: human Apaf-1 inhibition; actives 0.71% (n = 330,000); AID 489030; reconstituted apoptosome caspase-3 activity, DEVD-Rh110 fluorescence; inhibition, % at 20 µM; active = inhibition of at least 40% at 20 µM;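 note: plate controls were DMSO wells for no effect and DEVD-CHO caspase inhibitor wells for full effect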
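Assay system – apoptosome proteins · Medium – Hepes buffer, pH 7.5 · Also added – cytochrome c with DEVD-Rh110 · Timing – 30 min compound preincubation, 50 min activation, room temperature · Detection – Rh110 fluorescence, excitation 480 nm, emission 540 nm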
CHOP UPR activ: activators of apoptotic arm of unfolded protein response (CHOP) | AID 449763 | actives 0.34% (n = 330,000) | activation, % at 10 µM | CHO-CHOP luciferase reporter, UPR activation, luminescence; percent of tunicamycin response over DMSO baseline;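 active = at 10 µM dose, activation of 40% or more, normalized to positive control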;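 note: 100% = tunicamycin at 10 µg/mL and 0% = DMSO alone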
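System: CHO-CHOP luciferase reporter cell line | Buffer or medium: F12 medium containing 10% fetal bovine serum | Doses: One dose, 10 µM in 0.5% DMSO | Times: 6 h compound exposure at 37 °C after overnight seeding | Signal: Luciferase luminescence | Read-out: % activation vs tunicamycin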
Mdm2-MdmX conf: human Mdm2/MdmX binding inhibition, confirmed; shares compounds with Mdm2-MdmX inh; luminescent assay; inhibition, % at 8 µM; actives 55% (n = 10,000); AID 489028; in the data active = inhibition above about 40%
FLuc counter: counter-screen for Mdm2/MdmX inhibitors: full-length luciferase; shares compounds with Mdm2-MdmX inh; SaOS-2 full-length luciferase counterscreen, luminescence; inhibition, % at 8 µM; actives 77% (n = 6,200);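 active = mean inhibition at 8 µM reaching about 37%, which flags the compound as non-specific, limit read from the data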;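 note: p53-null SaOS-2 cells with luciferase driven by a doxycycline-inducible promoter; compound on cells about two nights before reading with doxycycline added after day one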
An asterisk follows results filed as active; ? = inconclusive; · = no result given.

SMILES | UBC13 polyUb | Mdm2-MdmX inh | XBP1 UPR activ | Apaf1 inhib | CHOP UPR activ | Mdm2-MdmX conf | FLuc counter
CSc1nc(N(C)NC(=O)c2ccc(Cl)cc2)c2ccccc2n1 | -6 | 62* | 9 | 11 | 1 | 56* | 88*
CC(C)c1onc(C(=O)N2CCN(c3ccccc3)CC2)c1[N+](=O)[O-] | -4 | 21 | -4 | -6 | 1 | · | ·
CC[C@]12c3[nH]c4cc(CCC(=O)N(C)C)ccc4c3CCN1C(=O)[C@@H](CC(=O)NC/C=C(\C)CCC=C(C)C)C[C@@H]2C(=O)N1CCN(C(=O)C2CC2)CC1 | · | 47 | 3 | 34 | 3 | · | ·
O=C1NCN(c2ccccc2)C12CCN(CCCC(c1ccc(F)cc1)c1ccc(F)cc1)CC2 | 40 | 99* | 3 | 55* | 2 | 52* | 73*
Cc1onc(-c2c(Cl)cccc2Cl)c1C(=O)Nc1ccc(N2CCOCC2)cc1 | -5 | 11 | -4 | 6 | -2 | · | ·
Clc1ccccc1-c1nnc2sc(-c3ccncc3)nn12 | 6 | 17 | 3 | 2 | 0 | · | ·
Cc1c(CCC(=O)O)c(=O)n2c([nH]c3ccccc32)c1C#N | 1 | -19 | -2 | 12 | 0 | · | ·
CCOc1cc(/C=N/O)ccc1OCC(=O)Nc1cccc(C)c1 | -3 | -17 | 2 | 4 | 2 | · | ·
N#CC1=C(N)N2C(=C(C#N)C1c1ccc(Br)cc1)Nc1ccccc12 (stereo unspecified) | 8 | 96* | 10 | 20 | 4 | 95* | 53*
Cc1ccc(Cn2c(SCC(=O)NCC3CCCO3)nc3ccsc3c2=O)cc1 (stereo unspecified) | 30 | 17 | -1 | 2 | 0 | · | ·
C#CCOc1ccc(/C=C2\SC(=S)N(Cc3cccnc3)C2=O)cc1 | -6 | 60* | 0 | 22 | 0 | 71* | 55*
COc1ccc(OC)c(C(=O)/C=C/c2ccccc2C(F)(F)F)c1 | 11 | 89* | 3 | 23 | 10 | 65* | 21
COc1cc(C)c(S(=O)(=O)NOCc2ccccc2)c(C)c1C | -3 | -2 | -4 | 22 | 2 | · | ·
O=C(Nc1ccc(Cl)cc1)Nc1nnc(CSCc2ccccc2Cl)s1 | -28 | 61* | -1 | -2 | -2 | 15 | ·
CC1(C)C2C/C(=N\O)C(C)(/[N+]([O-])=C/c3cccc([N+](=O)[O-])c3)CC21 (stereo unspecified) | 0 | 1 | 3 | -3 | 1 | · | ·
CCN(C[C@H]1N[C@@](Cc2ccccc2)(C(=O)OC)[C@H]2C(=O)N(Cc3ccccc3)C(=O)[C@@H]12)C(=O)Nc1ccc(C(F)(F)F)cc1 | 6 | 85* | 4 | 8 | 7 | 40* | 58*
CS(=O)(=O)c1nc(S(=O)(=O)c2ccc(Cl)cc2)c(N2CCOCC2)s1 | -1 | 57* | -2 | -3 | 2 | 13 | ·
COc1ccc(-c2oc(NC(=O)CSc3ncn[nH]3)c(C#N)c2-c2ccc(OC)cc2)cc1 | -10 | 48 | -3 | 10 | -1 | · | ·
O=C(c1ccccc1)c1nc[nH]c1C(=O)Nc1ccccc1 | -18 | 50* | 6 | 13 | -3 | 30 | 65*
COc1ccccc1NS(=O)(=O)c1cccc(C(=O)N/N=C(\C)c2cccnc2)c1 | -3 | -8 | 1 | 2 | 1 | · | ·
O=C(c1cc(-c2ccc(Cl)cc2)n[nH]1)N1CCN(C(=O)c2ccco2)CC1 | -13 | 18 | -4 | 21 | -1 | · | ·
O=C1C(NS(=O)(=O)c2ccc(Br)cc2)=C(N2CCCCC2)C(=O)c2ccccc21 | -32 | 22 | -2 | 36 | 1 | · | ·
O=C(N/N=C1/CCCc2ccccc21)C(c1ccccc1)c1ccccc1 | 0 | 58* | 21 | 7 | -1 | 3 | ·
CC(NC(=O)Nc1ccc(Cl)cc1)c1ccccc1 (stereo unspecified) | -2 | 6 | -2 | 4 | 3 | · | ·
Cc1cc(OCC(=O)OCC(=O)NCC2CCCO2)ccc1Cl (stereo unspecified) | 3 | 3 | 0 | 6 | -2 | · | ·
SMILES | UBC13 polyUb | Mdm2-MdmX inh | XBP1 UPR activ | Apaf1 inhib | CHOP UPR activ | Mdm2-MdmX conf | FLuc counter
C[C@@H]1CC=C[C@H]2[C@H]1C(=O)N(Cc1ccccc1)[C@H]2c1ccc2ccccc2c1Br | -5 | 84* | 3 | 26 | 22 | 27 | ·
CCCc1ccc(Oc2coc3cc(OCC(=O)Nc4ccccc4C)ccc3c2=O)cc1 | 0 | 9 | 0 | 0 | 0 | · | ·
CCOc1ccc(N(C(=O)/C=C/C(=O)Nc2cc(C)on2)C(C(=O)NC2CCCC2)c2ccccc2C)cc1 (stereo unspecified) | -8 | 81* | -2 | 19 | 3 | 77* | 27
CCc1ccc(C2=NN(c3ccc(S(N)(=O)=O)cc3)C(c3ccc(F)cc3)C2)cc1 (stereo unspecified) | 20 | 77* | 12 | 26 | -1 | 11 | ·
COC(=O)C1CCN(C(=O)c2ccc(OC)c(S(=O)(=O)N3CCCc4ccccc43)c2)CC1 | 4 | -23 | -2 | 5 | 0 | · | ·
CC(C)(C)c1ccc2c(c1)OC(C(=O)N/N=C\c1ccncc1)CO2 (stereo unspecified) | -2 | -35 | 2 | 9 | 1 | · | ·
CC1(c2ccccc2)NC(=O)N(CC(=O)Nc2nnc(C3CC3)s2)C1=O (stereo unspecified) | -7 | -4 | -4 | -5 | 1 | · | ·
Cn1c(CNC(=O)c2ccco2)nnc1SCC(=O)Nc1ccccc1Cl | -12 | -4 | 1 | -15 | 1 | · | ·
CCC(=O)Nc1cc(C(=O)O)ccc1Sc1ccc(Cl)cc1 | 0 | 15 | 0 | 1 | -3 | · | ·
COc1ccc(C(CCNC(C)c2ccccc2)C(C)C)cc1 (stereo unspecified) | 29 | 55* | 1 | 6 | -2 | 30 | ·
COc1cccc(NC(=O)CN(C)C(=O)c2cc(-c3cccc(Br)c3)nc3ccccc23)c1 | -4 | 70* | -2 | 23 | 4 | 36 | ·
O=C(CCNC(=O)c1ccc([N+](=O)[O-])cc1)NC1CCCCCC1 | -2 | -22 | 0 | -9 | 1 | · | ·
O=C(Cc1cc2ccccc2o1)NCc1ccc(F)cc1 | 3 | 12 | -2 | 0 | 2 | · | ·
Cn1c(Sc2ccc(Cl)cc2)c(C=O)c2ccccc21 | 25 | 81* | 2 | 16 | -2 | 77* | 57*
COC(=O)[C@@H]1Cc2c([nH]c3ccccc23)C(C)(C)N1C(=O)CCl | 6 | 100* | 10 | 2 | 8 | 98* | 17
Cc1ccc(C(C)C)c(OCCCNCc2cccnc2)c1 | 18 | 5 | -3 | 3 | -1 | · | ·
CC(C)(C)c1ccc(-c2nnc3sc(-c4ccccn4)nn23)cc1 | -20 | 66* | -5 | -1 | -5 | 65* | 30
COc1ccccc1NC(=O)NC1CCS(=O)(=O)C1 (stereo unspecified) | 16 | 10 | 13 | -1 | 3 | · | ·
CC(=O)c1ccc(N2CCN(C(=O)c3cc(-c4cccnc4)nc4ccc(Br)cc34)CC2)cc1 | -16 | 30 | -3 | 21 | 1 | · | ·
